“Also recorded” adds a separate entry of the source.
What was measured:
Rugli cells (α1β1) = assay: Real-time Rugli cell adhesion; assay type: cell-based, rat; details: xCELLigence
PC12 cells (α1β1) = assay: Real-time PC12 cell adhesion using xCELLigence; assay type: cell-based, rat; details: for PC12 cell adhesion (cell index), in words: […] 10^4 cells/well, 2 mM Mg^2+; for PC12 cell adhesion (cell index), in words / PC12 cell adhesion in presence of EDTA: 2 h; for PC12 cell adhesion in presence of EDTA: 2 mM EDTA; for PC12 cell adhesion relative to II-27: Mg^2+, % of the level attained with II-27, four independent experiments
α2β1 = details: cited from earlier work; for affinity for α2β1, in words: ref [37], [38]; for affinity for the α2 I domain, in words: ref [39], [46]
[1] = tested on: parental C2C12 cells lacking collagen-binding integrins; assay: Adhesion of parental C2C12 cells; assay type: cell-based, mouse; details: real-time adhesion, GPP10 control
[2] = tested on: C2C12-α11^+ cells (human α11β1); assay: Real-time adhesion of C2C12-α11^+ cells; assay type: cell-based, mouse cells expressing human α11β1; details: xCELLigence; 25,000 cells/well, 2 h; GPP10 control
[3] = tested on: C2C12-α2^+ cells (human α2β1); assay: Real-time adhesion of C2C12-α2^+ cells; assay type: cell-based, mouse cells expressing human α2β1; details: xCELLigence; 25,000 cells/well, 2 h; GPP10 control
[4] = tested on: recombinant human α2 I domain; assay: SPBA, wild-type α2 I domain to coated peptides; assay type: binding; details: 0.1 μg protein/well, four independent experiments
α1β1 = details: cited from earlier work; for preference of α1β1 and α10β1 among collagens, in words: ref [28], [29]
[5] = tested on: α1β1-expressing Rugli cells; details: ref [54]; cited from earlier work
[6] = tested on: constitutively active E317W α1 I domain; assay: SPBA, constitutively active E317W α1 I domain to coated peptides; assay type: binding; details: 0.1 μg protein/well, four independent experiments
[7] = tested on: recombinant human α1 I domain; assay: Solid-phase binding assay; details: conclusion from all data together
[8] = tested on: constitutively active E318W α2 I domain; assay: SPBA, constitutively active E318W α2 I domain to coated peptides; assay type: binding; details: 0.1 μg protein/well, four independent experiments
Method in brief: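 GST-tagged I domain (0.1 μg/well) added to triple-helical peptides coated at 10 μg/ml (1 h, 22 °C), blocked 1 h with TBS/50 mg/ml BSA. Binding 1 h at room temperature in TBS/1 mg/ml BSA with 2 mM MgCl₂ or EDTA. Detected with HRP anti-GST (1:10,000, 1 h) and TMB colour. Mean ± S.E. of four independent experiments, each in triplicate.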

CCCCCCCCCCCCCC(=O)O[C@@H]1[C@@H](C)[C@@]2(O)[C@@H](C=C(CO)C[C@]3(O)C(=O)C(C)=C[C@@H]23)[C@@H]2C(C)(C)[C@]12OC(C)=O [PMA, phorbol 12-myristate 13-acetate, reference compound]
Effect of PMA treatment on Rugli cell adhesion (Rugli cells (α1β1); 1 μM PMA, 30 min): increased both the rate of onset of adhesion and the peak cell index

GAOGER
PC12 cell adhesion (cell index), in words (PC12 cells (α1β1); xCELLigence): Moderate binding

GASGER
affinity for α2β1, in words (α2β1): intermediate or low affinity, which increased upon cell activation

GDQGVOGEAGAO [II-27-B]
parental C2C12 cell adhesion, in words [1]: None of these cells showed any specific binding | PC12 cell adhesion in presence of EDTA (PC12 cells (α1β1); xCELLigence): no adhesion was observed in the presence of EDTA | PC12 cell adhesion relative to II-27 (PC12 cells (α1β1); xCELLigence): ~40% | C2C12-α11^+ cell adhesion, in words [2]: None of these cells showed any specific binding | C2C12-α2^+ cell adhesion, in words [3]: None of these cells showed any specific binding | adhesion of wild-type α2 I domain, in words [4]: did not bind

GFPGEN
α1β1 selectivity / α1 I domain affinity, in words (α1β1; expressed within Streptococcus pyogenes collagen-like molecules, ref [40]): selective ligand for α1β1; also recorded: higher affinity for the α1 I domain compared with GFPGER

GFPGER
affinity for the α2 I domain, in words (α2β1): high or moderate affinity motifs for the α2 I domain | PC12 cell adhesion (cell index), in words (PC12 cells (α1β1); xCELLigence): weak binding (lower compared with GFOGER) | ligand quality for α1β1-expressing Rugli cells, in words [5]: poor ligand for α1β1-expressing Rugli cells

GKOGDQGVOGEAGAO [II-27-C]
parental C2C12 cell adhesion, in words [1]: None of these cells showed any specific binding | PC12 cell adhesion in presence of EDTA (PC12 cells (α1β1); xCELLigence): no adhesion was observed in the presence of EDTA | PC12 cell adhesion relative to II-27 (PC12 cells (α1β1); xCELLigence): ~40% | PC12 cell adhesion (cell index), in words (PC12 cells (α1β1); xCELLigence): no greater than to GVOGEA | C2C12-α11^+ cell adhesion, in words [2]: None of these cells showed any specific binding | C2C12-α2^+ cell adhesion, in words [3]: None of these cells showed any specific binding | adhesion of wild-type α2 I domain, in words [4]: did not bind

GLKGEN
PC12 cell adhesion (cell index), in words (PC12 cells (α1β1); xCELLigence): only slight activity

GLOGEA
affinity for the α2 I domain, in words (α2β1): high or moderate affinity motifs for the α2 I domain

GLOGER
affinity for the α1 I domain versus α2 I domain, in words (α1β1; ref [37], [38]): relatively higher affinity for the α1 I domain than for the α2 I domain

GLSGER
affinity for α2β1, in words (α2β1): intermediate or low affinity, which increased upon cell activation

GMOGER
affinity for the α2 I domain, in words (α2β1): high or moderate affinity motifs for the α2 I domain | PC12 cell adhesion (cell index), in words (PC12 cells (α1β1); xCELLigence): Moderate binding

GPOGPOGEGGKOGDQGVOGEAGAOGV [II-27]
Rugli cell adhesion without activation, in words (Rugli cells (α1β1); control Rugli cells): moderate ligand for α1β1 | parental C2C12 cell adhesion, in words [1]: None of these cells showed any specific binding | adhesion of active E317W α1 I domain, in words [6]: E317W but not E318W bound strongly | overall α1β1 recognition / selectivity, in words [7]: new α1β1-binding activity | Increase of PC12 cell binding upon substitution of Mg^2+ with Mn^2+ (PC12 cells (α1β1); real-time binding assay, Mn^2+ vs Mg^2+ (data not shown)): 65% | PC12 cell adhesion, comparison of selected peptides (Fig. 7) (PC12 cells (α1β1); xCELLigence, 25,000 cells/well, mean cell index after 2 h, three experiments): bound most strongly to III-7 and then to II-27 and II-28 | adhesion of active E318W α2 I domain, in words [8]: E317W but not E318W bound strongly | C2C12-α11^+ cell adhesion, in words [2]: None of these cells showed any specific binding; also recorded: did not bind | C2C12-α2^+ cell adhesion, in words [3]: None of these cells showed any specific binding; also recorded: did not bind | adhesion of wild-type α2 I domain, in words [4]: did not bind

GQRGER
affinity for α2β1, in words (α2β1): intermediate or low affinity, which increased upon cell activation

GROGER
affinity for the α2 I domain, in words (α2β1): high or moderate affinity motifs for the α2 I domain | PC12 cell adhesion (cell index), in words (PC12 cells (α1β1); xCELLigence): only slight activity

GSOGEN
overall α1β1 recognition / selectivity, in words [7]: displays little activity

collagen IV: monomeric pepsin-digested human collagen IV (C-5533) [reference compound]
preference of α1β1 and α10β1 among collagens, in words (α1β1): preferentially bind collagen types IV and VI over fibrillar collagens | affinity of α1β1 for collagen IV, in words (α1β1; ref [30]): high affinity

collagen VI: collagen type VI
preference of α1β1 and α10β1 among collagens, in words (α1β1): preferentially bind collagen types IV and VI over fibrillar collagens
